Publication PMC7144688 (Cell chemical biology, 2020)
Blank lines part the entries; values can stand above or below the molecule they belong to.

Tests used:
[1] = biological target: 6P chaperone complex (Hsp90, Hsp70, Hop, BAG1, Aha1 & Hsp40) refolding of FLuc (Homo sapiens, UniProt O95433+P08238+P0DMV8); test: In vitro refolding of heat-denatured firefly luciferase by 6P chaperone complex; type: biochemical; settings: 15 μM
[2] = biological target: Aha1-stimulated Hsp90 (ASH) ATPase activity (Homo sapiens, UniProt O95433+P08238); test: Aha1-stimulated Hsp90; type: biochemical
Chain of Aha1-stimulated Hsp90 (ASH) ATPase activity (O95433 whole entry): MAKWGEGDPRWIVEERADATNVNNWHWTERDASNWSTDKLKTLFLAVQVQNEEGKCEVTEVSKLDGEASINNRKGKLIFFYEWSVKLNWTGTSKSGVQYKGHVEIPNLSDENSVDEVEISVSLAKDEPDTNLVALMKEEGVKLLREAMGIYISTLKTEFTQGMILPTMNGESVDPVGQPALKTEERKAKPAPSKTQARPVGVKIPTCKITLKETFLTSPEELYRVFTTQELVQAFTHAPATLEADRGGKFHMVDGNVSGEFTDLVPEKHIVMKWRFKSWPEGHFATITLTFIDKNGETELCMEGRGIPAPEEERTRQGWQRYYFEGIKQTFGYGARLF
Chain of Aha1-stimulated Hsp90 (ASH) ATPase activity (P08238 whole entry): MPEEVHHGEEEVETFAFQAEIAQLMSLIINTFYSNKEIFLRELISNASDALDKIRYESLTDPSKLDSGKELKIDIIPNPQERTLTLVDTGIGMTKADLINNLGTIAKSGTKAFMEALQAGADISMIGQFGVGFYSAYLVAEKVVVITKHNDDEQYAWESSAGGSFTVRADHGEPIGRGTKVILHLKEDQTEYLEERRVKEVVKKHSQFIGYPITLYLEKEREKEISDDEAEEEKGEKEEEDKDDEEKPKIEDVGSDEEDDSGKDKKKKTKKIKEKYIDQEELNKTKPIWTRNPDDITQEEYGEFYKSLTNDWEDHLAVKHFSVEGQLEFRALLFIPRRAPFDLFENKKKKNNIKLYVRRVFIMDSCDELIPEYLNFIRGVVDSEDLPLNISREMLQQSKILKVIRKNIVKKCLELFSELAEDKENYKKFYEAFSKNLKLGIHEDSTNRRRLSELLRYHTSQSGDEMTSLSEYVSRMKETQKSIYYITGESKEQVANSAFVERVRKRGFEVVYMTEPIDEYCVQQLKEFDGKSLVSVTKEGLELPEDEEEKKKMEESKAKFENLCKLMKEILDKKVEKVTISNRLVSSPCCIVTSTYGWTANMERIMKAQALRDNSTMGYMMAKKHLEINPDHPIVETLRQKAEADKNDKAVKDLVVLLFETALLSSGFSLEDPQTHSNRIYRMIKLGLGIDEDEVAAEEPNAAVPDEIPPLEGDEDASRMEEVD

androgen receptor (AR) = test: AR-mediated transcription assay in MDA-kb2 cells; type: cell-based, human; settings: 0.2 nM DHT, 20 h
Summary of the method: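 MDA-kb2 cells carrying a stable androgen/glucocorticoid-responsive firefly luciferase reporter were seeded at 20,000 cells/well in Leibovitz's L-15 with 10% charcoal-stripped FBS (0% CO2) and grown to 80% confluence. Cells were co-treated with DHT and graded test compound for 20 h, lysed in Bright-Glo reagent for 4 min at room temperature, and luminescence was read.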

human Hsp90β = human Hsp90β (human, UniProt P08238 1-724); test: other fluorescence titration
Chain of human Hsp90β (P08238 whole entry): as above

Chain of 6P chaperone complex (Hsp90, Hsp70, Hop, BAG1, Aha1 & Hsp40) refolding of FLuc (O95433 whole entry): as the sequence (O95433 whole entry) above
Chain of 6P chaperone complex (Hsp90, Hsp70, Hop, BAG1, Aha1 & Hsp40) refolding of FLuc (P08238 whole entry): as the sequence (P08238 whole entry) above
Chain of 6P chaperone complex (Hsp90, Hsp70, Hop, BAG1, Aha1 & Hsp40) refolding of FLuc (P0DMV8 whole entry): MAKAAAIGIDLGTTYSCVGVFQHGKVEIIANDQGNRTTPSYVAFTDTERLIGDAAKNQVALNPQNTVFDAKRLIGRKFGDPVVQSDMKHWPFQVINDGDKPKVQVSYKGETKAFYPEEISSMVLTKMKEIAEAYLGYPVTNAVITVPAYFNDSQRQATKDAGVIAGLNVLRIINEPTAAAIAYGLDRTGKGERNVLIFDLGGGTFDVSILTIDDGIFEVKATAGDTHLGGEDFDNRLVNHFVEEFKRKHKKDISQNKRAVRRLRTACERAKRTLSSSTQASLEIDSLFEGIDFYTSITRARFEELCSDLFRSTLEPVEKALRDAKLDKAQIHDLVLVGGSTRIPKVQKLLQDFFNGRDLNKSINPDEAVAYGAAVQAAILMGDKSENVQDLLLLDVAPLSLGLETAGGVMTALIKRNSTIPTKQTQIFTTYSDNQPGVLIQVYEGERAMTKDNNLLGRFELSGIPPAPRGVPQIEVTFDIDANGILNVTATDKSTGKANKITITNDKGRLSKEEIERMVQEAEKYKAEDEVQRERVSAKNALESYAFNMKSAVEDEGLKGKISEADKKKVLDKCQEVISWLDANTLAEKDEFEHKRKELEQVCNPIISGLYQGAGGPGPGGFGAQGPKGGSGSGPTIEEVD

Molecule: CCn1c(=O)/c(=C2\Sc3cc(Cl)ccc3N2C)s/c1=C\c1scc[n+]1Cc1ccccc1.[Cl-] [JG98]
effect on FLuc refolding [1]: completely block

Molecule: COC1=C2C[C@@H](C)C[C@H](OC)[C@H](O)[C@@H](C)/C=C(\C)[C@H](OC(N)=O)[C@@H](OC)/C=C\C=C(/C)C(=O)NC(=CC1=O)C2=O [GA, geldanamycin]
activity in ASH assay (screen) [2]: failed to completely inhibit the ASH activity
reduction in FLuc refolding [1]: 25%

B1: acrylodan-labeled CTD of Aha1 (domain or fragment, human, UniProt O95433 164-338, looked up)
chain: ILPTMNGESVDPVGQPALKTEERKAKPAPSKTQARPVGVKIPTCKITLKETFLTSPEELYRVFTTQELVQAFTHAPATLEADRGGKFHMVDGNVSGEFTDLVPEKHIVMKWRFKSWPEGHFATITLTFIDKNGETELCMEGRGIPAPEEERTRQGWQRYYFEGIKQTFGYGARLF
modifications: acrylodan on cysteine residues
binding result (human Hsp90β): binds

The remaining lines, values ahead:

IC50 of AR-dependent luciferase expression (androgen receptor (AR)): better than that of the Hsp90i 17-AAG
Molecule: C=CCNC1=C2C[C@@H](C)C[C@H](OC)[C@H](O)[C@@H](C)/C=C(\C)[C@H](OC(N)=O)[C@@H](OC)/C=C\C=C(/C)C(=O)NC(=CC1=O)C2=O [17-AAG]

IC50 of AR-dependent luciferase expression (androgen receptor (AR)): similar
Molecule: O=C(Nc1cccc(Cl)c1Cl)C1CCCCC1 [MJC13]
